Data set [1] concerns Plasmodium falciparum. The experiment in a line: Antiplasmodial activity against chloroquine-resistant Plasmodium falciparum Dd2 infected in human RBCs after 72 hrs by SYBR Green based parasite proliferation assay. It counts as functional, organism-based. The following applies: Dd2, 72 h. Put shortly:
(§1)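 P. falciparum (3D7 or Dd2) grown in human O+ erythrocytes in RPMI 1640 with gentamicin, hypoxanthine, HEPES, bicarbonate, glucose, Albumax and 5% human serum. Gassed with 3% CO2, 1% O2, 96% N2 and held at 37°C. Parasites exposed to serial compound dilutions for 72 h. Parasite DNA increase read by SYBR Green fluorescence (ex 495, em 525 nm).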

The subject of data set [2] is Plasmodium falciparum. The experiment in a line: Antiplasmodial activity against chloroquine-sensitive Plasmodium falciparum 3D7 infected in human RBCs after 72 hrs by SYBR Green based parasite proliferation assay. It counts as functional, organism-based. The settings on record: 3D7, 72 h. Put shortly:
as §1

Data set [3] deals with Mycobacterium tuberculosis. The experiment in a line: Antimycobacterial activity against Mycobacterium tuberculosis H37Rv ATCC 27294 by microplate alamar blue assay. It counts as functional. Put shortly: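 Mtb H37Rv tested in the microplate Alamar blue assay; rifampicin served as positive control.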
In general terms: Resazurin is reduced to fluorescent resorufin, in cell work by metabolically active cells.

For data set [4], the system named is Vero. The experiment in a line: Cytotoxicity against African green monkey Vero cells by MTS assay. It counts as cell-based. The following applies: Chlorocebus sabaeus. For orientation: Formazan colour is commonly taken as a measure of viable cells.
Data set [5] is described as follows: Selectivity index, ratio of IC50 for African green monkey Vero cells to IC50 for chloroquine-resistant Plasmodium falciparum Dd2. Format: toxicity, cell-based. The following applies: read-out: Ratio IC50.
Data set [6] can be described thus: Selectivity index, ratio of IC50 for African green monkey Vero cells to IC50 for chloroquine-sensitive Plasmodium falciparum 3D7. It counts as toxicity, cell-based. The settings on record: read-out: Ratio IC50.
Data set [7] in a line: Selectivity index, ratio of IC50 for African green monkey Vero cells to MIC for Mycobacterium tuberculosis H37Rv ATCC 27294. It counts as toxicity, cell-based. The settings on record: read-out: Selectivity Index.

Each structure is given as a SMILES string. In brackets after ≈: the same amount, converted by molar mass.

The term IC50 denotes the concentration needed to halve the response being measured. For orientation: MIC means the least concentration at which growth counts as inhibited. Take `C=C1CC[C@@]2(N=C=S)[C@H]3[C@H](CC[C@@H]2C)[C@@H](C)C[C@@H](CC(C)(C)N=C=S)[C@H]13`: the IC50 in data set [1] was 11.6 µM; in data set [2] it was 11.8 µM; in data set [4], above 100 µM. Besides, in data set [3], the MIC amounted to 99.1 µM (≈ 38.5 µg/mL). Also, the selectivity ratio was above 9 in data set [5], above 8 in data set [6] and above 1 in data set [7].
For `C=C1CC[C@@]2(N=C=[Se])[C@H]3[C@H](CC[C@@H]2C)[C@@H](C)C[C@@H](CC(C)(C)N=C=[Se])[C@H]13`, the IC50 came out at 0.0066 µM in data set [1], 0.0025 µM in data set [2] and 48.6 µM in data set [4]. Besides, in data set [3], the MIC turned out to be 3.9 µM (≈ 1.88 µg/mL). Also, the values for the selectivity ratio in data set [5], in data set [6] and in data set [7] were 7360, 19400 and 12.4, respectively.
As to `[C-]#[N+]C(C)(C)C[C@@H]1C[C@H](C)[C@H]2CC[C@H](C)[C@@]3([N+]#[C-])CCC(=C)[C@@H]1[C@H]23` [DIISOCYANOAMPHILECTENE], in data set [1], the concentration for half-maximal inhibition (IC50) amounted to 0.0031 µM. In addition, in data set [3], the minimum inhibitory concentration (MIC) came out at 9.8 µM (≈ 3.18 µg/mL). Besides, the values for the selectivity ratio in data set [5], in data set [6] and in data set [7] were 32200, 83100 and 10.2, respectively.
`CO[C@H]1/C=C/O[C@@]2(C)Oc3c(C)c(O)c4c(O)c(c(/C=N/N5CCN(C)CC5)c(O)c4c3C2=O)NC(=O)/C(C)=C\C=C\[C@H](C)[C@H](O)[C@@H](C)[C@@H](O)[C@@H](C)[C@H](OC(C)=O)[C@@H]1C` [RIFAMPIN]: in data set [3], inhibition of growth (MIC) required 0.09 µM (≈ 0.0741 µg/mL). In data set [4], the 50% inhibitory concentration (IC50) is above 100 µM. Moreover, the selectivity ratio in data set [7] was above 1100.

For the origin of these results see ChEMBL document CHEMBL3751681, “Natural product-based synthesis of novel anti-infective isothiocyanate- and isoselenocyanate-functionalized amphilectane diterpenes” (Bioorg Med Chem Lett, 2016).
